# Bioassay records as filed in PubChem BioAssay.
# KCNQ1 inh – blocks the human KCNQ1 potassium channel; B-score at 10 µM; CHO-K1 KCNQ1, FluxOR thallium flux fluorescence; hits give high values; 1.3% of 310,000 active; AID 2642; P51787;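 active = compounds whose thallium flux B-score, printed positive for inhibition, exceeds three library SD while starting fluorescence stays within three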;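 also: channel opened by potassium depolarization with thallium stimulus after 20 min compound exposure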
# hERG protect – compounds protecting human hERG from proarrhythmic drug block; 0.51% of 310,000 active; activation (rescue from dofetilide block), less the hit threshold, % at 10 µM; CHO-hERG, FluxOR thallium flux, dofetilide IC70 present; Q12809;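 active = activation above the mean of controls blocked by dofetilide plus 5 SD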;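 also: thallium influx through hERG after potassium depolarization seen as dye fluorescence rise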
# KCNQ1 pot – potentiates or activates the human KCNQ1 potassium channel | P51787 | CHO-K1 KCNQ1, thallium flux FluxOR fluorescence; hits give high values | B-score at 10 µM | 0.35% of 310,000 active;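 active = fluorescence ratio B-score, a plate-corrected score, at least three library SD, with initial intensity B-score within 5 SD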
#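 Schedule – 37 °C overnight plating, 90-min dark dye load, 20-min compound pretreatment · System – stable KCNQ1 CHO-K1 line · Probe or stimulus – thallium- and potassium-containing depolarizing buffer · Measured by – kinetic FluxOR fluorescence, 10 s baseline plus 110 s post-stimulus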
# Cl transport mod – modulators of human KCC2 chloride dependent transport | Q9H2X9 | KCC2 cells, thallium flux FluoZin-2 fluorescence | B-score of Tl+ flux slope (higher = more flux/activation; lower = inhibition) at 10 µM | 2.2% of 190,000 active | AID 1456;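 active = thallium flux slope and its plate-corrected score both differing from the plate sample mean at a set confidence after two filtering rounds, in either direction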;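 also: slope of fluorescence scaled to starting intensity during 10 to 20 s after thallium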
# KCNK3 inh – human KCNK3 channel inhibition, primary screen | O14649 | CHO-KCNK3 thallium flux, FluxOR fluorescence; hits give low values | B-score at 10 µM | 0.84% of 340,000 active | AID 602410;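 active = B-score under library mean minus 4 SD, starting fluorescence ratio at most library mean plus 5 SD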;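 also: more negative B-score means stronger inhibition of thallium flux through KCNK3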
# KCNK9 block – human KCNK9 channel inhibition; 1.2% of 310,000 active; B-score at 10 µM; HEK293 KCNK9, FluxOR thallium flux fluorescence; hits give low values;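 active = ratio B-score over 3 SD below the library mean, with starting fluorescence within 5 SD of its mean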;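 also: negative B-score means less thallium flux so channel inhibition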
# KCNK9 inh conf – confirmation of human KCNK9 potassium channel inhibitors | shares compounds with KCNK9 block | HEK293 KCNK9 cells, FluxOR thallium flux fluorescence | inhibition, % at 10 µM | 43% of 4,900 active;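 active = thallium signal inhibited by more than 5 SD of the compound-free buffer control wells, on both duplicate plates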;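 also: 0% = assay buffer control wells without compound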
# Kir2-1 spec – mouse Kir2.1 off-target activity of KCNK9 modulators; shares compounds with KCNK9 block; Kir2.1 cells, FluxOR thallium flux fluorescence; inhibition, % at 10 µM; 4% of 4,900 active;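 active = thallium signal drop more than 5 SD beyond the mean of the no-compound control wells, seen in both duplicate plates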;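 also: signal is fluorescence rise after thallium addition divided by baseline fluorescence; plate controls were assay buffer only for no effect and full block by chlorpromazine control for full effect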
# Target sequence (P35561 whole entry, looked up): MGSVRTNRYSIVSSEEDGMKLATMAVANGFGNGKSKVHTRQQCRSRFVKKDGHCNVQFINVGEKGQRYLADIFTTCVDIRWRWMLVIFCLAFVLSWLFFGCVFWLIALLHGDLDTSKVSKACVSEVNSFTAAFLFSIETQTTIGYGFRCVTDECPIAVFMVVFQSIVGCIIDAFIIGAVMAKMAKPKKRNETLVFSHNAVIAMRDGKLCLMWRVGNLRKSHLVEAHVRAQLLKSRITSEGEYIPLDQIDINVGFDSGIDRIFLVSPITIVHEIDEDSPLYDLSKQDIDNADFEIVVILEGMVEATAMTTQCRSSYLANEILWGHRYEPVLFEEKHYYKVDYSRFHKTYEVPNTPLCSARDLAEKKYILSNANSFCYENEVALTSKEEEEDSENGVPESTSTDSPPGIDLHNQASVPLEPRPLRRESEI
# HEK293 Tl ctr – non-induced cell nonspecific activity of KCNK9 modulators; inhibition, % at 10 µM; 40% of 4,900 active; AID 492997; shares compounds with KCNK9 block; non-induced KCNK9-HEK293, FluxOR thallium flux;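 active = thallium signal drop beyond 5 SD of the untreated control mean, on both duplicate plates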;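 also: plate controls were buffer only IC0 wells for no effect and SID17386958 at its maximal inhibitory level for full effect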
# * marks the source's active call; other numbers are inactive results; i = inactive; nt = no result shown. Most compounds without a hit are left out; they make up all but 4.1% or so of the library.
SMILES,KCNQ1 inh,hERG protect,KCNQ1 pot,Cl transport mod,KCNK3 inh,KCNK9 block,KCNK9 inh conf,Kir2-1 spec,HEK293 Tl ctr
Cn1cc(CN2CCN(c3ccccc3)CC2)c2ccccc21,i,-10.5,i,0.278,i,i,i,i,i
CCOC(=O)C1C(=O)C=C(c2ccc(C)cc2)CC1c1ccccc1 (configuration not stated),i,-16.4,i,1.39,i,i,nt,nt,nt
CC(C)CCNC(=O)c1onc(CSc2ccc(Cl)cc2)c1C(=O)NCCC(C)C,i,-13.9,i,-0.638,i,i,i,i,i
COc1cc(CN(C)CC2CCCN(CCc3ccccc3F)C2)cc(Cl)c1OC (configuration not stated),i,-3.6,i,nt,i,i,i,i,i
CCn1nc(C(=O)Nc2cccc(C(F)(F)F)c2)c(Cl)c1Cl,i,-7.0,i,-0.366,i,-8.93*,46.0%*,i,28.0%*
N#Cc1ccccc1CSc1nc(N2CCCCC2)nc(N2CCCCC2)n1,i,-10.6,i,0.395,i,i,i,i,i
O=C(COC(=O)c1ccc2ncsc2c1)NCc1ccccc1Cl,nt,nt,nt,nt,i,nt,nt,nt,nt
CCCNC(=O)c1ccccc1NS(=O)(=O)c1ccc(OC)c(OC)c1,i,-6.9,i,0.31,i,i,nt,nt,nt
Cc1cccc(N2CCN(S(=O)(=O)c3ccc4c(c3)CCCN4C(=O)C3CCC3)CC2)c1C,i,-9.2,i,nt,i,i,i,i,i
COc1ccccc1NC(=O)c1ccc(NC(=O)c2ccc(=O)[nH]c2)cc1,nt,nt,nt,nt,i,nt,nt,nt,nt
Nc1ccccc1-c1nnc2n1CCCCC2,i,-5.5,i,nt,i,i,nt,nt,nt
C[C@]12c3[nH]c4ccc(Cl)cc4c3CCN1C(=O)[C@@H](CC(=O)NCCN1CCOCC1)C[C@@H]2C(=O)N1CCCCC1,nt,nt,nt,nt,i,nt,nt,nt,nt
COc1ccc(OCC(=O)N2CC3(C)CC2CC(C)(C)C3)cc1 (configuration not stated),i,-3.2,i,-0.165,i,i,nt,nt,nt
COc1cccc(-c2c(-c3cc(OC)cc(OC)c3)n(C)c3ccc(-c4cccc5[nH]ccc45)cc23)c1,nt,nt,nt,nt,i,nt,nt,nt,nt
O=c1/c(=C\c2cccc(O)c2)sc2nc(-c3ccccc3)c(-c3ccccc3)n12,i,-6.3,i,0.32,i,-10.3*,43.0%*,i,28.0%*
CCOC(=O)CNC(=O)CN1CCCN(S(=O)(=O)c2ccc(Br)s2)CC1,nt,nt,nt,0.762,i,nt,nt,nt,nt
CCc1ccc(-c2cc(C(=O)NCc3ccccn3)c3ccccc3n2)cc1,i,-15.6,i,-0.444,i,i,nt,nt,nt
O=C(N[C@H]1C/C=C\C[C@H](CC(=O)N(CCO)Cc2ccccc2)C(=O)NC[C@H](c2ccccc2)OC1=O)OCC1c2ccccc2-c2ccccc21,nt,nt,nt,nt,i,nt,nt,nt,nt
COCCn1c(SCc2cc(=O)n3cc(C)ccc3n2)nc2ccccc2c1=O,i,-6.8,i,1.45,nt,i,nt,nt,nt
COc1cc(OC)c2ccc(=O)oc2c1C(CCN1CCN(c2ccccc2)CC1)c1ccc(N(C)C)cc1 (configuration not stated),i,-13.7,i,1.39,i,i,i,i,i
O=S(c1ccccc1O)S(=O)c1ccccc1O (configuration not stated),nt,nt,nt,nt,i,nt,nt,nt,nt
COc1cc2c(cc1OC)CN(CC(=O)NC(=O)NC1CCCCC1)CC2,i,-3.2,i,-0.509,i,i,nt,nt,nt
CCOc1ccc2[nH]c3c(=O)n(CCC4=CCCCC4)cnc3c2c1,i,-9.9,i,0.713,i,i,i,i,i
Cc1ccc(SCCC(=O)NCCSCc2ccccc2C)cc1,i,-8.2,i,-3.79,i,i,i,i,i
CCN(C(=O)c1ccc2c(Cl)c3c(nc2c1)CCC3)c1ccc(C)c(C)c1,i,-16.0,i,0.252,i,i,i,i,i
SMILES,KCNQ1 inh,hERG protect,KCNQ1 pot,Cl transport mod,KCNK3 inh,KCNK9 block,KCNK9 inh conf,Kir2-1 spec,HEK293 Tl ctr
CC(C)(C)c1cc(C(=O)Nc2ccccc2)ccn1,i,-6.5,i,2.58,i,i,nt,nt,nt
Cc1ccc(-c2nc3ncccc3o2)cc1NC(=O)c1cc2ccccc2o1,i,-5.3,i,nt,i,i,nt,nt,nt
O=C(Cc1coc2ccc3ccccc3c12)NC1CCCc2ccccc21 (configuration not stated),i,-8.7,i,-2.81,i,-11*,66.0%*,i,36.5%*
c1ccc(C2CNCCc3ccccc32)cc1 (configuration not stated),i,-7.7,i,nt,i,i,nt,nt,nt
COc1ccccc1Cc1noc(COc2cccc(C)c2C)n1,i,-14.2,i,1.5,i,i,i,i,i
COc1cccc(CC(NC(C)=O)C(=O)NC2CCN(C(=O)Nc3ccc(C)cc3)CC2)c1 (configuration not stated),i,-9.1,i,nt,i,i,nt,nt,nt
Cc1ccc(NC(=O)CSc2nc3nn(-c4ccccc4)c(=O)c-3c3n2CCCCC3)cc1F,nt,nt,nt,nt,i,nt,nt,nt,nt
O=C(NCCS(=O)(=O)N1CCN(c2ccccc2)CC1)C1CC1,i,-9.0,i,nt,i,i,nt,nt,nt
COc1cc(C(=O)N/N=C/c2ccc(OC)c(CN3CCN(c4ccc(F)cc4)CC3)c2)ccc1O,i,-27.6,i,-0.963,i,i,i,i,i
COc1ccc(Nc2nc(-c3cccc([N+](=O)[O-])c3)nc3ccccc23)c(OC)c1,i,-11.8,i,0.0431,i,i,nt,nt,nt
Cc1nn(-c2ccccc2)c(Cl)c1/C=N/NC(=O)c1ccc(CNc2ccccc2)o1,i,-8.9,i,-1.56,i,i,nt,nt,nt
CCCCCCCCNC(=O)/C(C#N)=C/c1ccc(SC)cc1,i,-3.7,i,0.0294,i,i,i,i,i
COc1ccccc1NC(=O)c1ccc(NC(=O)COC(=O)C2CC2C)cc1 (configuration not stated),i,-5.1,i,-1.38,i,i,nt,nt,nt
CCOC(=O)C(CCCCOc1cccc(CC)c1)C(=O)OCC,i,-12.9,i,1.14,i,i,nt,nt,nt
